Assay outcomes (PubChem BioAssay)
Ecoli WT growth = growth inhibitors of wild type E. coli, primary screen, strain BW25113 wild type, absorbance readout; E. coli BW25113 growth inhibition, OD600; inhibition, % at 10 µM; 20,000 compounds, 0.05% hits; in the data active = inhibition above about 40%;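 note: bacteria exposed to compound for 20 hours at 37 °C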
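System: bacterial strain in a whole-cell growth screen; medium: LB broth with 50 µg/mL kanamycin; detection: absorbance at 615 nm; schedule: 20 h exposure, 37 °C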
Each line names hits and unclear results; the compound was inactive in the other large screens. Shown is part of a subset that was picked to be rich in hits.

COc1cc(C2NCc3ccccc3-n3cccc32)ccc1O (stereo unspecified)	none
COc1ccc(C(=O)N2CCCC2=O)cc1	none
CN(C)[C@@H]1C(=O)C(C(N)=O)=C(O)[C@@]2(O)C(=O)C3=C(O)c4c(O)cccc4[C@@](C)(O)[C@H]3[C@H](O)[C@@H]12	Ecoli WT growth 40
NC(=O)OCCSc1nnc(-c2cccc(C(N)=S)c2)o1	none
Clc1ccc(COC(Cn2ccnc2)c2ccc(Cl)cc2Cl)c(Cl)c1 (stereo unspecified)	none
